PLK1 kinase inh: human PLK1 kinase inhibitors, primary screen, biochemical, TR-FRET; recombinant PLK1 kinase, TR-FRET peptide phosphorylation; inhibition, % at 10 µM; 97,000 tested, 0.53% active; AID 619, 2007;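 active = inhibition of 50% or more in the single-concentration screen; inactive = inhibition below 50%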;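 note: 0% = DMSO max control and 100% = H-89 dihydrochloride min control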
Target sequence (P53350 whole entry, looked up): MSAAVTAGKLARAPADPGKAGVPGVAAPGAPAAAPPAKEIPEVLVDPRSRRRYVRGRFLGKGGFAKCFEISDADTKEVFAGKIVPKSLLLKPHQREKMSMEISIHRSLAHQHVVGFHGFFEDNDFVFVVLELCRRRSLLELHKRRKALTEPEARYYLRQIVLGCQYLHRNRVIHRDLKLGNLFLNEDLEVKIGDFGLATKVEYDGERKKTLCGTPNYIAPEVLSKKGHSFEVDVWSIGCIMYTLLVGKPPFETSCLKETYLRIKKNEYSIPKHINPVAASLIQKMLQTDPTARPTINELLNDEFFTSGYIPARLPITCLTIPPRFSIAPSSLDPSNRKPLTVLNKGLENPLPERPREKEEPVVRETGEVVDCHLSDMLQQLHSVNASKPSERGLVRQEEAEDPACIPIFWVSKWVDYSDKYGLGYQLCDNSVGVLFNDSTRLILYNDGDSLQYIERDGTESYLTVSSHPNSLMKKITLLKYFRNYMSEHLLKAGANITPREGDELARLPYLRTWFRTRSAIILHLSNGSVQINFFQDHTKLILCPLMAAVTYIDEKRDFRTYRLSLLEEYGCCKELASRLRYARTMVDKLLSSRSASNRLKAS
cytoskel mod: modifiers of F-actin cytoskeleton organization, primary screen, imaging, HUVEC, phalloidin staining, high-content imaging; HUVEC TNFa F-actin phalloidin imaging; inhibition, % at 2 µM; 91,000 tested, 0.18% active; AID 836, 2007;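 active = inhibition above the batch mean plus 3 SD and confirmed as a hit by visual image inspection, cut at about 30% in these data, passing the limit was not always enough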
FAK blocker: FAK kinase inhibitors, primary screen, biochemical; Focal adhesion kinase 1 (Homo sapiens), Q05397; biochemical FAK kinase activity assay; inhibition, %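 (tested at 7 µM)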; 97,000 tested, 0.84% active; in the data active = inhibition above about 19%;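 note: 0% = DMSO and 100% = reference compound high control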
HIV Rev-RRE inh: HIV-1 Rev-RRE binding inhibitors, primary screen, biochemical, FRET, protein-RNA interaction; inhibition, % at 8 µM; 97,000 tested, 0.79% active; Rev peptide-RRE RNA binding; AID 704, 2007; P05866;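 active = inhibition above the screen-wide mean plus 3 SD, cut at about 35% in these data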;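 note: 0% = median DMSO wells and 100% = median Neomycin B control wells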
Target sequence (P05866 whole entry, looked up): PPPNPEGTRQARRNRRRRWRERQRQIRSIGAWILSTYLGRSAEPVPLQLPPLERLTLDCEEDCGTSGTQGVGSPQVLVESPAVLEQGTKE
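Assay system: Labelled RRE RNA duplex and labelled Rev peptide | Times: 5 min preincubation and 15 min binding, 25 °C | Detection: FRET, ex 480 nm, em 540 and 671 nm | Evaluation: % inhibition of FRET ratio versus controls | Benchmarks: DMSO wells as 0% and neomycin B wells as 100% inhibition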
Plk1 PBD FP: Plk1 polo box domain binding inhibitors, primary screen, biochemical, fluorescence polarization. Serine/threonine-protein kinase PLK1 (Homo sapiens), P53350. Plk1 PBD phosphopeptide binding. inhibition, %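 (tested at about 20 µM)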. 97,000 tested, 0.13% active. AID 693, 2007; in the data active = inhibition above about 34%, passing the limit was not always enough
E-sel TNF inh: E-selectin induction blockers in HUVEC – imaging, immunofluorescence, high content, primary screen; HUVEC TNFa-induced E-selectin immunofluorescence; inhibition, % at 2 µM; 120,000 tested, 0.71% active; AID 1246, 2008;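 active = inhibition above the batch mean plus 3 SD, and confirmed as a hit on visual image review, cut at about 43% in these data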;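 note: 0% = TNF-stimulated DMSO wells and 100% = unstimulated control wells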
* hit, by the source's call; nt = no result given; [ ] = dose if it differs, or a comment. The list is not random: actives were taken first. Their share in the collection is about 2.2%.

SMILES | PLK1 kinase inh | cytoskel mod | FAK blocker | HIV Rev-RRE inh | Plk1 PBD FP | E-sel TNF inh
O=C(/C=C/c1ccc2c(c1)OCO2)Nc1nc2ccccc2s1 | nt | nt | nt | nt | nt | 62*
COc1cc(CN2CCN(c3ccc(C)cc3)CC2)cc([N+](=O)[O-])c1O | -8 | 5 | -5 | -2 | 4 | 100*
Cc1nc(-c2ccc3c(c2)OCO3)cs1 | -10 | -28 | 0 | 8 | 3 | nt
CCOC(=O)N1CCN(c2c(N3CCN(c4ccccn4)CC3)c(=O)c2=O)CC1 | nt | nt | nt | nt | nt | -8
O=C(NCc1ccc(Cl)s1)c1cc(COc2c(F)cccc2F)on1 | nt | nt | nt | nt | nt | -25
O=C(c1cnsn1)N1CCN(c2ccccc2)CC1 | -8 | 20 | 1 | 5 | -17 | -8
O=C(Nc1ccc(C(=O)O)cc1)Nc1ccc(F)cc1F | nt | nt | nt | nt | nt | -12
COc1ccc(C(=O)N/C(=C/c2ccco2)C(=O)NC2CCS(=O)(=O)C2)cc1 (stereo unspecified) | nt | nt | nt | nt | nt | 5
CCOc1ccc(S(=O)(=O)Nc2nc3ccccc3nc2Nc2ccc(N3CCOCC3)cc2)cc1 | nt | nt | nt | nt | nt | 34
CCOc1ccc(NC(=O)COC(=O)C23CC4CC(CC(C4)C2)C3)c([N+](=O)[O-])c1 | nt | nt | nt | nt | nt | 95*
Nc1cc(N)c(OCC(F)(F)F)cc1OCC(F)(F)F | -16 | -9 | 14 | 68* | -10 | 21
O=[N+]([O-])c1cccc(-c2nc(-c3ccccc3)c(-c3cccs3)[nH]2)c1 | -10 | -24 | 1 | 11 | 10 | -3
Cc1ccnc(N/C=C(\C#N)c2nc(-c3cccc(Br)c3)cs2)c1 | -15 | 15 | -1 | 136*[fluorescence artefact?] | -171 | -37
O=c1n(Cc2ccccc2F)c2ccccc2n1Cc1ccccc1F | -10 | 31* | 2 | 11 | 4 | -4
CC(=O)Nc1ccccc1C(=O)N1CCN(Cc2ccccc2)CC1 | nt | nt | nt | nt | nt | -1
Cc1cc(O)cc(O)c1-c1onc(C(F)(F)F)c1-c1cscn1 | 58* | 34 | 4 | 5 | 15 | -20
CCOc1cc(N2CCOCC2)c(OCC)cc1NS(=O)(=O)c1ccc(Cl)s1 | -8 | -34 | 3 | 1 | -5 | 89*
CN(C1=C(N2CCCCC2)C(=O)c2ccccc2C1=O)c1ccccc1 | -1 | -1 | 0 | 15 | 11 | 7
CCCOc1ccc(N2C(=O)CC(N(CCc3ccccc3)C(=O)c3ccccc3)C2=O)cc1 (stereo unspecified) | nt | nt | nt | nt | nt | -26
CCOC(=O)c1ccc(CNC(=O)CCC(=O)O)cc1 | -20 | 34* | -4 | 4 | -21 | 15
C=CCN1C(=O)/C(=C2/Sc3ccccc3N2CCCS(=O)(=O)O)SC1=S | -15 | 65* | -9 | 6 | -2 | -8
COCCCNS(=O)(=O)c1ccc(Oc2ncc(C(F)(F)F)cc2Cl)cc1 | 8 | -19 | -5 | 1 | 12 | 8
O=C(c1cnccn1)N1CCN(c2ccccc2)CC1 | -13 | -14 | -5 | -5 | -13 | 59*
C=C(C)c1cccc(C(C)(C)NC(=O)N2CCCCC2CC)c1 (stereo unspecified) | -5 | 2 | 1 | 2 | -10 | 57*
CCCCn1c2ccc(F)cc2c2nnc(NN)nc21 | nt | nt | nt | nt | nt | -7
SMILES | PLK1 kinase inh | cytoskel mod | FAK blocker | HIV Rev-RRE inh | Plk1 PBD FP | E-sel TNF inh
CCN1C(=O)CS/C1=C(\C#N)S(=O)(=O)c1ccccc1 | -13 | 9 | -1 | 37* | -31 | 18
Cc1cc(N2CCOCC2)ccc1/C=C1/SC(=O)NC1=O | nt | nt | nt | nt | nt | -3
O=C(Nc1ccc(Cc2ccncc2)cc1)C1CCC(N2C(=O)C3CCCCC3C2=O)CC1 (stereo unspecified) | nt | nt | nt | nt | nt | -19
COCCCNC(=O)C1CCC(CNS(=O)(=O)c2ccc(Cl)cc2)CC1 (stereo unspecified) | nt | nt | nt | nt | nt | -2
Cc1cccc(NC(=O)c2ccc(NS(=O)(=O)c3c(C)noc3C)cc2)c1 | -14 | 9 | -2 | 3 | -31 | 100*
Cc1ccc(C(=O)/C=C/c2ccccc2)o1 | -14 | -8 | 1 | 80* | -12 | -4
O=C(CCc1nnc(CCCc2ccccc2)o1)NCC(F)(F)F | nt | nt | nt | nt | nt | -29
Cc1cc2nnc(SCC(=O)Nc3cccc(S(=O)(=O)N4CCOCC4)c3)n2c2ccccc12 | nt | nt | nt | nt | nt | 34
O=C(c1ccc(Cl)cc1)N1CCCC(c2ccccc2)=N1 | -4 | 15 | 0 | 11 | 2 | 100*
CN(C)S(=O)(=O)c1cc(NC(=O)CSc2nn(-c3ccc(Cl)cc3)c(=S)s2)ccc1Cl | nt | nt | nt | nt | nt | 72*
O=C(/C=C/c1ccccc1)NC(=S)Nc1ccccc1C(=O)NC1CCCCC1 | -8 | nt | -4 | 3 | 9 | -14
Cc1c(NCc2cc(Cl)ccc2O)c(=O)n(-c2ccccc2)n1C | -3 | 0 | -5 | -2 | -10 | 1
CCCCn1c(=O)[nH]c2ccccc21 | -5 | -1 | 4 | 7 | -18 | nt
Cc1ccc(NC2OC(C(O)CO)C(O)C2O)cc1[N+](=O)[O-] (stereo unspecified) | 2 | nt | 5 | 8 | 7 | 64*
CCc1ccc2nc3sc(C(=O)N4CCc5ccccc54)c(N)c3cc2c1 | nt | nt | nt | nt | nt | 11
Fc1ccccc1SCc1nnc(-c2ccccc2Br)o1 | nt | nt | nt | nt | nt | 68*
CCSc1ncc(/C=N/Nc2ccc([N+](=O)[O-])cc2)n1C | -14 | -7 | 6 | 66*[fluorescence artefact?] | 4 | -11
CN1CC=C2C(C#N)=C(N)C(C#N)(C#N)C(CCc3ccccc3)C2C1 (stereo unspecified) | nt | nt | nt | nt | nt | -47
COc1ccccc1-c1csc(NC(=O)c2ccc(N3C(=O)CCC3=O)cc2)n1 | nt | nt | nt | nt | nt | -46
COc1ccc(N=Cc2sc3ccccc3c2Cl)cc1 | -15 | 7 | 2 | 16 | 11 | -71
CC1=C(C(=O)OCCOC(C)C)C(c2cccnc2)C2=C(CCCC2=O)N1 (stereo unspecified) | 9 | 79* | -8 | 0 | 7 | nt
O=C(/C=C/c1ccccc1)NC(=S)NNC(=O)Cc1cccs1 | -13 | -13 | 0 | 4 | 16 | 15
O=S1(=O)C=C(Sc2nnc(-c3ccccc3)o2)c2ccccc21 | nt | nt | nt | nt | nt | 100*
CCOc1ccc(S(=O)(=O)NCc2ccco2)c2ccccc12 | 5 | -3 | -1 | 13 | -9 | nt
CN=C(Nc1cc(C)nn1CCC#N)c1ccccc1F | -3 | 67* | 3 | 5 | 20 | 5
Cc1ccc(-n2ncc3c(SCC(=O)NNC(=O)c4ccco4)ncnc32)cc1 | nt | nt | nt | nt | nt | 7
CCCCOc1ccc(-c2nnn(C(C)C(=O)OCC)n2)cc1 (stereo unspecified) | -8 | -98 | 1 | 10 | -13 | 66*
CC(C)OC(=O)CN1C(=O)S/C(=C/c2ccc(N3CCCCC3)o2)C1=O | -14 | 16 | 1 | 136*[fluorescence artefact?] | -327 | -4
CS(=O)(=O)N1CCC(Oc2ccccc2C(=O)N2CCN(CC3CC3)CC2)CC1 | nt | nt | nt | nt | nt | -6
CC12C=CC3(O1)C(C(=O)N(c1cccnc1)C3C(=O)NC1CCCCC1)C2C(=O)Nc1ccccc1 (stereo unspecified) | -4 | 6 | 0 | 8 | 1 | 8

Assay outcomes deposited in PubChem by several laboratories.
